# Active and inactive are the calls of the source.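 Rule for the calls: active = viability loss with fitted half-maximal concentration at most ten times the top valid dose; inconclusive = flat fit with 30 to 70% inhibition, or poor fit; inactive = the rest, including rising signal.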
# Tested on: SK-MEL-5 viability, CellTiter-Glo ATP luminescence, 24 h
# Experiment: SK-MEL-5 parental cell viability loss, dose response, orthogonal assay for MITF inhibitor project, CellTiter-Glo luminescence, dry powder samples (AID 540347)
# Conditions: not given
# Method in brief: (§1)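 Schedule: 24 h compound exposure, 37 °C. Assay system: SK-MEL-5 melanoma cells, parent of primary-assay reporter line. Buffer or medium: phenol red-free medium. Read-out: cell viability. Measured by: ATP luminescence, CellTiter-Glo.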
row,SMILES,IC50
1,CC(C)C(CCNC1CCN(C)CC1)c1ccc(Cl)cc1 (stereo not given),36.5 µM
2,CCN1CCCC1CNC(=O)c1ccc2c(c1)NC(=O)/C(=C\c1ccc(C)cc1)S2 (stereo not given),29.1 µM
3,CC1=NNC(=O)/C1=C\c1cn(-c2ccccc2)nc1-c1ccc(F)cc1,25.4 µM
4,O=c1c(Cl)c2oc3ccccc3nc-2c2ccccc12,24.7 µM
5,CCN1c2ccccc2NC2N=C(OC)C(c3ccccc3)C21 (stereo not given),4.78 µM
6,COc1ccc(S(=O)(=O)N(C(C)=O)c2ccc(OC(C)=O)c3ccccc23)cc1[N+](=O)[O-],6.58 µM
7,C=CCNC1=C(Cl)C(=O)c2ccccc2C1=O,14.3 µM
8,O=C(COc1ccccc1)N/N=C/c1ccc([N+](=O)[O-])o1,35.5 µM
9,Cc1nc2ccccc2n1/N=C/c1ccc([N+](=O)[O-])s1,9.51 µM
10,N=c1n(CCN2CCCC2)c2ccccc2n1CC(O)c1ccc(Cl)c(Cl)c1 (stereo not given),30.5 µM
11,Cc1[nH]c2ccccc2c1C(=O)CCl,27.7 µM
12,Cc1cc(C(C)(C)C)cc(C)c1Cn1c2[n+](c3ccc(C(F)(F)F)cc31)CCCCC2,27.1 µM
13,COc1cc2c(cc1OC)C(c1ccccc1)N(C(=O)CCl)CC2 (stereo not given),28.4 µM
14,CN(C)CCCNC(=O)/C(=C\c1ccc(-c2ccc(Br)cc2)o1)NC(=O)c1ccccc1,32 µM
15,CCN1CCN(C2=C(NS(=O)(=O)c3ccc(Br)cc3)C(=O)c3ccccc3C2=O)CC1,33.5 µM
16,CC1(C)CC(NC(=O)c2ccc(Cl)c(S(=O)(=O)N(Cc3ccccc3)c3ccccc3)c2)CC(C)(C)N1,29.2 µM

# Tested on: not listed separately
# Experiment: as above
# Conditions: SK-MEL-5 viability, CellTiter-Glo ATP luminescence, 24 h; at 35 µM (top of the series)
# Method in brief: as §1
row,SMILES,"activity change, negative = inhibition"
1,Cc1ccc(C(C)C)c(OCc2nn(CC(=O)c3ccc(Cl)cc3)c3[n+]2CCCCC3)c1,-4.44% (inactive)
2,Cc1ccc(C(=O)N/N=C/c2ccc([N+](=O)[O-])s2)cc1,-12.1% (inactive)
3,CCN(CC)CCNC(=O)c1c(C)n(-c2ccccc2)c2cc(Br)c(OC)cc12,-13.7% (inactive)
4,Cc1ccc(C(O)(c2ccc(C)c(C)c2)C2CN3CCC2CC3)cc1C (stereo not given),-2.1% (inactive)
5,CC1CCN(CC(CS(=O)(=O)c2ccc([N+](=O)[O-])cc2)N2CCC(C)CC2)CC1 (stereo not given),3.72% (inactive)
6,Cc1oc(-c2ccc(Cl)cc2)nc1CN1CCC(C(=O)NCCCN2CCCC(C)C2)CC1 (stereo not given),-12.1% (inactive)
7,CC1CCCCC1NC(=O)/C(C#N)=C/C=C/c1ccccc1[N+](=O)[O-] (stereo not given),9.93% (inactive)
8,COc1cc(/C=N/NC(N)=O)c(Br)cc1OCC(=O)Nc1ccccc1C,-15.2% (inactive)
9,O=C(Nc1ccc(-c2nc3ncccc3o2)cc1)c1ccc([N+](=O)[O-])o1,6.95% (inactive)
